In ChEMBL document CHEMBL4732039, “Introduction of a cyano group at the 2-position of an (R,S)-3-hydroxy-2-(phosphonomethoxy)propyl (HPMP) derivative of thymine elicits selective anti-HBV activity” (RSC Med Chem, 2021):
pEC50: −log10 of the molar value.

Legend:
Human betaherpesvirus 5 [1] = assay: Antiviral activity against HCMV AD169 infected in human HFF cells assessed as reduction in virus-induced cytopathic effect incubated for 14 days by cell-titer glo assay; type: functional, cell-based; conditions: Human betaherpesvirus 5, AD169, HFF, 336 h; for EC90: time 14 day
[2] = test system: Human immunodeficiency virus 1; assay: Antiviral activity against HIV-1 3B infected in human MT4 cells assessed as reduction in virus-induced cytopathic effect measured after 5 days by MTT assay; type: functional, organism-based; conditions: for EC50: mt4
Procedure, shortened: (§1)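 MT-4 cells infected with wild-type HIV-1 IIIB or HIV-2 ROD. Protection read out by MTT assay. Cytotoxicity was assessed in parallel in uninfected MT-4 cells.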

[3] = Selectivity index, ratio of CC50 of human HFF cells to EC50 of antiviral activity against VZV; type: toxicity; conditions: read-out: Ratio CC50/EC50
[4] = test system: Human immunodeficiency virus 2; assay: Antiviral activity against HIV-2 ROD infected in human MT4 cells assessed as reduction in virus-induced cytopathic effect measured after 5 days by MTT assay; type: functional, organism-based; conditions: for EC50: mt4; procedure, shortened: as §1
Hepatitis B virus = assay: Antiviral activity against HBV infected in human HepG2.2.2.15 cells assessed as inhibition of viral replication preincubated for 3 days followed by media replenishment with fresh drug and further incubated for 3 days by qPCR analysis; type: functional, organism-based; conditions: for pEC50: HepG2 2.2.15; for EC90: HepG2 2.2.15, 144 h, time 6 day
Procedure, shortened: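 HepG2 2.2.15 human hepatoblastoma cells, carrying two copies of wild-type HBV (strain ayw) genome and constitutively producing virus. Extracellular HBV DNA copy number from released virions quantified by real-time TaqMan qPCR. […] Lamivudine (3TC) was the positive control.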

Human alphaherpesvirus 3 = assay: Antiviral activity against VZV infected in human HFF cells assessed as reduction in virus-induced cytopathic effect incubated for 14 days by cell-titer glo assay; type: functional, organism-based; conditions: Human alphaherpesvirus 3, HFF, 336 h; for EC90: time 14 day
[5] = Selectivity index, ratio of CC50 for human HFF cells to EC50 for antiviral activity against HCMV AD169
[6] = Cytotoxicity against human HepG2.2.2.15 cells assessed as reduction in cell viability incubated for 6 days by cell titer glo assay; type: cell-based; conditions: time 6 day
[7] = Cytotoxicity against human HFF cells assessed as reduction in cell viability incubated for 14 days by cell titer glo assay; type: cell-based; conditions: time 14 day
[8] = Selectivity index, ratio of CC50 of human HepG2.2.2.15 cells to EC50 of antiviral activity against HBV infected in human HepG2.2.2.15 cells; type: toxicity, cell-based; conditions: read-out: Ratio CC50/EC50
Human betaherpesvirus 5 [9] = assay: Antiviral activity against HCMV AD169 infected in human embryonic lung cells; type: functional, cell-based; conditions: Human betaherpesvirus 5, AD169, Lung

Structure (SMILES) | pEC50 (Human betaherpesvirus 5 [1]) | EC90 (Human betaherpesvirus 5 [1]) [µM] | EC50 [2] | selectivity ratio [3] | EC50 [4] | pEC50 (Hepatitis B virus) | EC90 (Hepatitis B virus) [µM] | pEC50 (Human alphaherpesvirus 3) | EC90 (Human alphaherpesvirus 3) [µM] | Ratio CC50/EC50 [5] | CC50 at 144 h [6] [µM] | CC50 at 336 h [7] [µM] | selectivity ratio [8] | pEC50 (Human betaherpesvirus 5 [9]) | pEC50 ([2]; Human immunodeficiency virus 1, 3B, MT4, 120 h, read-out: EC50) | pEC50 ([4]; Human immunodeficiency virus 2, ROD, MT4, 120 h, read-out: EC50)
CCN(CC)CC.N#CC(CO)(Cn1ccc(N)nc1=O)OCP(=O)(O)O (stereo not drawn) | < 3.82 | > 150 | Not Active | 1 | Not Active | < 4.00 | > 100 | < 3.82 | > 150 | 1 | > 100 | > 150 | 1 |  |  | 
Nc1ncnc2c1ncn2C[C@@H](CO)OCP(=O)(O)O |  |  |  |  |  |  |  |  |  |  |  |  |  | 6.00 |  | 
CCN(CC)CC.N#CC(CO)(Cn1cnc2c(N)ncnc21)OCP(=O)(O)O (stereo not drawn) | 5.96 | > 150 | Not Active | 1 | Not Active | 5.44 | 9.9 | 3.97 | > 150 | >137 | > 100 | > 150 |  |  |  | 
CCN(CC)CC.N#CC(CO)(Cn1cnc2c(=O)[nH]c(N)nc21)OCP(=O)(O)O (stereo not drawn) | 5.70 | > 30 |  | 47 |  | < 4.00 | > 100 | 5.68 | > 30 | 50 | > 100 | 102 | 1 |  | 4.29 | 4.47
CCN(CC)CC.Cc1cn(CC(C#N)(CO)OCP(=O)(O)O)c(=O)[nH]c1=O (stereo not drawn) | < 3.82 | > 150 | Not Active | 1 | Not Active | 6.48 | 0.79 | < 3.82 | > 150 | 1 | > 100 | > 150 | > 302000 |  |  | 
CCN(CC)CC.N#CC(CO)(Cn1ccc(=O)[nH]c1=O)OCP(=O)(O)O (stereo not drawn) | < 3.82 | > 150 | Not Active | 1 | Not Active | < 4.00 | > 100 | < 3.82 | > 150 | 1 | > 100 | > 150 | 1 |  |  | 
Nc1nc2c(ncn2COC(CO)CO)c(=O)[nH]1 [GANCICLOVIR] | 6.05 | 74.2 |  |  |  |  |  |  |  |  |  | > 150 |  |  |  | 
